# Experiments:
# HCV NS5B = HCV NS5B (Hepatitis C virus genotype 1b, UniProt P26663); assay: RdRp assay; format: biochemical; conditions: for IC90: read-out: IC90, RdRp activity of HCV NS5B; for IC50, inhibition of NS5B RdRp activity in vitro: single isolates
# [1] = test system: HCV subgenomic replicon (HCV RNA) in MH14 cells; assay: Quantitation of HCV RNA by RT-PCR in MH14 cells; format: cell-based, Hepatitis C virus; conditions: for inhibition of HCV RNA replication: 500 μM; for HCV replication reduced: 100 μM
# Summary of the method: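 MH14 cells carrying a stable HCV subgenomic replicon were kept at 37 °C, 5% CO2 in DMEM with 10% FBS, penicillin/streptomycin, glutamine and 300 μg/ml G418. Cells were grown 60 h with or without test compound dissolved in DMSO. Total RNA was TRIzol-extracted. HCV RNA was reverse-transcribed with an HCV-specific primer and PCR-amplified for 25 cycles (1 min each at 94, 52, 72 °C). GAPDH mRNA served as internal control.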
# [2] = test system: HCV subgenomic replicon (NS5B, NS5A expression) in MH14 cells; format: cell-based, Hepatitis C virus; conditions: for viral replication reduced (first statement, Fig. 4 B, C): cell culture system; for inhibition at 100 µM: Hepatitis C virus, MH14, read-out: inhibition of NS5B
# Summary of the method: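 MH14 cells with stably replicating HCV subgenomic replicon, grown at 37 °C, 5% CO2 in DMEM with 10% FBS, penicillin/streptomycin, glutamine and 300 μg/ml G418. Cells were exposed to DMSO-dissolved test compound for 48 h, washed, lysed in SDS buffer, boiled, and clarified. Blots were probed with anti-NS5B, NS5A or actin (1:500, overnight, 4 °C), then HRP secondary (1:5,000, 1 h). Chemiluminescent detection used β-actin as the loading control.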
# HCV NS5B (CΔ21) = HCV NS5B (CΔ21) (Hepatitis C virus genotype 1b, UniProt P26663); assay: Fluorescence quenching binding assay; conditions: for time to binding equilibrium with NS5B (fluorescence quenched): data not shown
# MH14 cells = assay: MTT assay; conditions: for influence on cell viability: 2 μM and 10 μM; for influence on cell viability / toxicity / effect on cell growth: 48 h, MH14 cells; for toxicity: 50 μM and 100 μM
# [3] = test system: tumor suppressor protein, p53; assay: p53 expression; format: cell-based; conditions: cells not given
# [4] = test system: p53 expression in peripheral blood mononuclear cells (PBMC); assay: p53 expression in peripheral blood mononuclear cells; format: cell-based
Structure (SMILES),IC50 (HCV NS5B) [µM],IC90 (HCV NS5B) [µM],"IC50, inhibition of NS5B RdRp activity in vitro (HCV NS5B)","HCV replication inhibited, judged by HCV RNA level ([1]; 10 μM) [%]","HCV replication inhibited, judged by HCV RNA level ([1]; 50 μM) [%]","inhibition of NS5B expression ([2]; 10 μM, MH14 cells, 48 h) [%]","NS5B expression by Western blot ([2]; 50 μM, MH14 cells, 48 h)",Kd (HCV NS5B (CΔ21)) [µM],time to binding equilibrium with NS5B (fluorescence quenched) (HCV NS5B (CΔ21)) [min],influence on cell viability (MH14 cells),toxicity (MH14 cells),inhibition of HCV RNA replication [1],effect on cell growth (MH14 cells),HCV replication reduced [1],"viral replication reduced (first statement, Fig. 4 B, C) ([2]; 50 μM) [%]",inhibition at 100 µM [2] [%],effect on tumor suppressor protein p53 [3],effect on p53 expression [4],cytotoxicity in MH14 cell (MH14 cells)
"COc1cc(O)c2c(c1)oc(=O)c1c3cc(O)c(O)cc3oc21 [Compound 4, wedelolactone]",7.7,32,indistinguishable,30,80,> 80,could not detect the expression of NS5B,24.3,≤ 1,no influence on cell viability,toxic,,,,,,,,
"O=C(O)c1ccc(O)cc1 [Compound 2, 4-hydroxybenzoic acid]",,,did not inhibit,,,,,,,,,inhibited HCV RNA replication only at very high concentrations,enhanced cellular proliferation,,,,,,
"O=c1cc(-c2ccc(O)cc2)oc2cc(O)cc(O)c12 [Compound 5, apigenin]",175,,,,50,,,122,≤ 1,no influence on cell viability,toxic,,,~90%,~50,> 90,strongly up-regulate,no effect,comparable high cytotoxicity
"O=C(O)c1ccc(O)c(O)c1 [Compound 1, 3,4-dihydroxybenzoic acid]",400,,,,,,,,,,,inhibited HCV RNA replication only at very high concentrations,enhanced cellular proliferation,,,,,,
"O=c1cc(-c2ccc(O)c(O)c2)oc2cc(O)cc(O)c12 [Compound 3, luteolin]",11.3,52,,,50,,,31.5,≤ 1,,,,,approximately 80%,~50,> 90,strongly up-regulate,no effect,comparable high cytotoxicity
